IC50 and inhibition data for 22 molecules are collected here from ChEMBL document CHEMBL4665801, “Pyrazole-Based Lactate Dehydrogenase Inhibitors with Optimized Cell Activity and Pharmacokinetic Properties” (J Med Chem, 2020).

Molecules are shown by their SMILES. Activity calls are given as the source filed them. The rule behind the calls is not given here.

By IC50 is commonly meant the concentration needed to halve the response being measured.

One assay has as its system MIA PaCa-2. As to the kind of experiment: Cytotoxicity against human MIA PaCa-2 cells assessed as reduction in cell viability after 48 hrs by CellTiter-Glo assay. The assay is classed as functional, cell-based. The following applies: MIA PaCa-2, 48 h. Background: Cellular ATP, detected with luciferase, serves as a proxy for viable cell number.
The species named for the next assay is Sus scrofa. As to the kind of experiment: Inhibition of porcine heart MDH using malic acid as substrate preincubated for 10 mins followed by substrate addition and measured after 5 mins by resazurin based fluorescence based assay. The following applies: time 15.0 min. On the technique in general: The colour change of resazurin is a common sign of viable cells or microbes.

In assay [1] the target is T1, L-lactate dehydrogenase A chain (Homo sapiens, UniProt P00338). As to the kind of experiment: Inhibition of LDHA in human A673 cells assessed as decrease in lactate production incubated for 2 hrs by lactate oxidase-coupled fluorescence based assay. The assay is classed as cell-based.
In assay [2] the target is T1, L-lactate dehydrogenase A chain. The experiment in a line: Inhibition of LDHA in human MIA PaCa-2 cells assessed as decrease in lactate production incubated for 2 hrs by lactate oxidase-coupled fluorescence based assay. The assay is classed as cell-based.
The target is the same in assay [3]. The experiment in a line: Inhibition of GS[HiBiT]GS-tagged LDHA (unknown origin) expressed in HEK-293T cells measured after 1 hr by […]. The assay is classed as cell-based. The essentials: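 HEK293T cells were transiently transfected for 24 h with CMV-driven LDHA carrying a C-terminal GS[HiBiT]GS tag, then reseeded at 2500 cells/well in DPBS with Ca/Mg and 1 g/L glucose. […] Cells were lysed with NP40, and 11S (100 nM final) plus furimazine was added.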
A general note: The HiBiT peptide binds its large partner to form an active luciferase.

Assay [4] shares this target. The experiment in a line: Inhibition of recombinant human LDHA using sodium pyruvate as substrate preincubated for 5 mins followed by diaphorase/resazurin addition and measured after 20 mins by fluorescence based assay.
The target of assay [5] is L-lactate dehydrogenase B chain (Homo sapiens) (UniProt P07195). As to the kind of experiment: Inhibition of recombinant human LDHB using sodium pyruvate as substrate preincubated for 5 mins followed by diaphorase/resazurin addition and measured after 20 mins by fluorescence based assay.
Chain of L-lactate dehydrogenase B chain (Homo sapiens) (P07195 2-334 limits assumed): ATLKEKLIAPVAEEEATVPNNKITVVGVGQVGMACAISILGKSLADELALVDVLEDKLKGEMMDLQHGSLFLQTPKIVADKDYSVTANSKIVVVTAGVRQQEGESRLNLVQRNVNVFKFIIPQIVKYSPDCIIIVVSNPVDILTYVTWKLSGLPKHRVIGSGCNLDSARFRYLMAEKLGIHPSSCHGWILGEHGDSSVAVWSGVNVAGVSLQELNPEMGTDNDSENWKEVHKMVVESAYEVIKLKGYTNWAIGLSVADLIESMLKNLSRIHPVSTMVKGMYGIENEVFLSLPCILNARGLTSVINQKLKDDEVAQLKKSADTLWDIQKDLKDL
A further assay relates to A673. As to the kind of experiment: Cytotoxicity against human A673 cells assessed as reduction in cell viability after 48 hrs by CellTiter-Glo assay. The assay is classed as functional, cell-based. The following applies: A673, 48 h.

`CC#Cc1cccc(-c2nn(-c3nc(C(=O)O)cs3)c(CC3CC3)c2Cc2ccc(S(N)(=O)=O)c(F)c2)c1`: the half-inhibitory concentration (IC50) turned out to be 0.619 µM in the assay on MIA PaCa-2; 0.713 µM in assay [1]; 0.525 µM in assay [2]; 0.15 µM in assay [3]; 0.009 µM in assay [4]. Besides, the inhibition entry in the assay listed under Sus scrofa was “inactive”. The inhibition result in assay [5] is “Active”.
`NS(=O)(=O)c1ccc(Cc2c(-c3cccc(-c4ccccc4)c3)nn(-c3nc(C(=O)O)cs3)c2CCC2CC2)cc1`: the IC50 was determined as 6.2 µM in the assay on MIA PaCa-2; 0.509 µM in assay [1]; 0.804 µM in assay [2]; 0.727 µM in assay [3]; 0.036 µM in assay [4]; 1.96 µM with A673. The inhibition entry in the assay filed under Sus scrofa is “inactive”. Also, the inhibition entry in assay [5] was “Active”.
Turning to `NS(=O)(=O)c1ccc(Cc2c(-c3cccc(-c4ccccc4)c3)nn(-c3nc(C(=O)O)cs3)c2C2(C(F)(F)F)CC2)cc1`, the half-inhibitory concentration (IC50) with MIA PaCa-2 is more than 30 µM; in assay [1], 20.2 µM; in assay [2], 12.8 µM; in assay [3] it was 0.303 µM; in assay [4] it was 4.1 µM; in the assay with A673 it was more than 30 µM. In addition, in the assay filed under Sus scrofa, the inhibition result was “inactive”. For the same molecule, in assay [5], the inhibition entry is “Active”.
With `NS(=O)(=O)c1ccc(Cc2c(-c3ccc(F)c(C#Cc4cccs4)c3)nn(-c3nc(C(=O)O)cs3)c2CC2CC2)cc1F`, the IC50 stood at 0.268 µM with MIA PaCa-2; 0.438 µM in assay [1]; 0.307 µM in assay [2]; 0.089 µM in assay [3]; 0.032 µM in assay [4]; 0.265 µM with A673. Moreover, in the assay filed under Sus scrofa, the inhibition entry was “inactive”. The inhibition entry in assay [5] was “Active”.
Consider `CC#Cc1cc(-c2nn(-c3nc(C(=O)O)cs3)c(CC3CC3)c2Cc2ccc(S(N)(=O)=O)c(F)c2)ccc1F`, for which the IC50 with MIA PaCa-2 is 0.322 µM; in assay [1], 0.505 µM; in assay [2], 0.45 µM; in assay [3], 0.119 µM; in assay [4], 0.011 µM; with A673, 0.332 µM. Further, the inhibition result in the assay listed under Sus scrofa was “inactive”. The inhibition entry in assay [5] is “Active”.
`NS(=O)(=O)c1ccc(Cc2c(-c3ccc(F)c(C#CC(F)F)c3)nn(-c3nc(C(=O)O)cs3)c2CC2CC2)cc1F`: the IC50 in the assay with MIA PaCa-2 is 1.33 µM; in assay [1] it was 0.937 µM; in assay [2], 0.741 µM; in assay [3] it was 0.163 µM; in assay [4] it was 0.015 µM; in the assay with A673 it was 1.48 µM. Besides, the inhibition entry in the assay filed under Sus scrofa was “inactive”. Also, the inhibition result in assay [5] is “Active”.
With `NS(=O)(=O)c1ccc(Cc2c(-c3cccc(-c4ccccc4)c3)nn(-c3nc(C(=O)O)cs3)c2CC2CC2(F)F)cc1` (configuration not stated), the IC50 stood at 10.7 µM in the assay on MIA PaCa-2; 1.42 µM in assay [1]; 1.72 µM in assay [2]; 0.501 µM in assay [3]; 0.025 µM in assay [4]; 4.64 µM in the assay with A673. Further, the inhibition entry in the assay listed under Sus scrofa was “inactive”. In assay [5], the inhibition result was “Active”.
For the molecule `NS(=O)(=O)c1ccc(Cc2c(-c3ccc(F)c(C#CCCO)c3)nn(-c3nc(C(=O)O)cs3)c2CC2CC2)cc1F`, the IC50 in the assay with MIA PaCa-2 turned out to be 1.33 µM; in assay [1] it was 2.48 µM; in assay [2], 1.66 µM; in assay [3], 0.577 µM; in assay [4], 0.003 µM; with A673, 1.8 µM. Further, in the assay listed under Sus scrofa, the inhibition entry is “inactive”. In assay [5], the inhibition entry was “Active”.
As for `NS(=O)(=O)c1ccc(Cc2c(-c3cccc(C#Cc4ccc(C(F)(F)F)s4)c3)nn(-c3nc(C(=O)O)cs3)c2CC2CC2)cc1F`, the IC50 turned out to be 0.803 µM in the assay with MIA PaCa-2; 0.485 µM in assay [1]; 0.337 µM in assay [2]; 0.113 µM in assay [3]; 0.434 µM in assay [4]; 0.833 µM in the assay on A673. For the same molecule, the inhibition entry in the assay filed under Sus scrofa is “inactive”. For the same molecule, in assay [5], the inhibition entry is “Active”.
`Cn1cc(C#Cc2cc(-c3nn(-c4nc(C(=O)O)cs4)c(CC4CC4)c3Cc3ccc(S(N)(=O)=O)c(F)c3)ccc2F)cn1`: the IC50 is 0.619 µM in the assay on MIA PaCa-2; 1.6 µM in assay [1]; 1.14 µM in assay [2]; 0.189 µM in assay [3]; 0.009 µM in assay [4]; 0.593 µM in the assay on A673. In addition, the inhibition entry in the assay filed under Sus scrofa is “inactive”. Also, in assay [5], the inhibition result is “Active”.
`Cc1cnc(C#Cc2cccc(-c3nn(-c4nc(C(=O)O)cs4)c(CC4CC4)c3Cc3ccc(S(N)(=O)=O)c(F)c3)c2)o1`: the IC50 in the assay with MIA PaCa-2 amounted to 0.671 µM; in assay [1], 0.525 µM; in assay [2], 0.45 µM; in assay [3] it was 0.119 µM; in assay [4], 0.012 µM. Besides, the inhibition entry in the assay listed under Sus scrofa is “inactive”. In addition, the inhibition result in assay [5] is “Active”.
With `NS(=O)(=O)c1ccc(Cc2c(-c3cccc(C#Cc4ccc(C5CC5)s4)c3)nn(-c3nc(C(=O)O)cs3)c2CCC2CC2)cc1F`, the IC50 in the assay with MIA PaCa-2 was 0.265 µM; in assay [1] it was 0.434 µM; in assay [2], 0.387 µM; in assay [3], 0.189 µM; in assay [4], 0.306 µM. The inhibition entry in the assay filed under Sus scrofa is “inactive”. Moreover, the inhibition result in assay [5] is “Active”.
As to `CC(C)(C)c1ccc(C#Cc2cc(-c3nn(-c4nc(C(=O)O)cs4)c(CC4CC4)c3Cc3ccc(S(N)(=O)=O)c(F)c3)ccc2F)s1`, the IC50 is 0.665 µM in the assay with MIA PaCa-2; 0.529 µM in assay [1]; 0.507 µM in assay [2]; 10.6 µM in assay [3]; 0.713 µM in assay [4]. For the same molecule, the inhibition entry in the assay filed under Sus scrofa is “inactive”. Also, the inhibition result in assay [5] was “Active”.
Turning to `NS(=O)(=O)c1ccc(Cc2c(-c3cccc(C#Cc4ccc(C5CCC5)s4)c3)nn(-c3nc(C(=O)O)cs3)c2CC2CC2)cc1F`, the IC50 in the assay on MIA PaCa-2 came out at 0.905 µM; in assay [1], 0.333 µM; in assay [2], 0.491 µM; in assay [3] it was 0.27 µM; in assay [4], 0.169 µM. Further, the inhibition entry in the assay filed under Sus scrofa was “inactive”. Besides, the inhibition result in assay [5] was “Active”.
With `NS(=O)(=O)c1ccc(Cc2c(-c3ccc(F)c(C#CC4CCNCC4)c3)nn(-c3nc(C(=O)O)cs3)c2CC2CC2)cc1F`, the IC50 is 17.3 µM with MIA PaCa-2; 12.2 µM in assay [1]; 8.91 µM in assay [2]; 2.58 µM in assay [3]; 0.015 µM in assay [4]. The inhibition result in the assay filed under Sus scrofa was “inactive”. For the same molecule, the inhibition result in assay [5] is “Active”.
Take `NS(=O)(=O)c1ccc(Cc2c(-c3cccc(C#Cc4ccc(C5CCC5)s4)c3)nn(-c3nc(C(=O)O)cs3)c2CCC2CC2)cc1F`: the inhibition result in the assay filed under Sus scrofa was “inactive”. Moreover, the IC50 came out at 0.572 µM in assay [1]; 0.379 µM in assay [2]; 0.299 µM in assay [3]; 0.636 µM in assay [4]; 0.571 µM in the assay with A673. Besides, the inhibition result in assay [5] is “Active”.
`NS(=O)(=O)c1ccc(Cc2c(-c3ccc(F)c(C#CCN4CCCC4)c3)nn(-c3nc(C(=O)O)cs3)c2CC2CC2)cc1F`: in the assay listed under Sus scrofa, the inhibition entry is “inactive”. In addition, the IC50 in assay [1] came to 1.09 µM; in assay [2], 1.01 µM; in assay [3], 0.267 µM; in assay [4], 0.008 µM. In addition, the inhibition result in assay [5] was “Active”.
On to `Cn1cncc1C#Cc1cc(-c2nn(-c3nc(C(=O)O)cs3)c(CC3CC3)c2Cc2ccc(S(N)(=O)=O)c(F)c2)ccc1F`, for which the IC50 turned out to be 1.39 µM in the assay on MIA PaCa-2; 1.6 µM in assay [1]; 1.07 µM in assay [2]; 0.299 µM in assay [3]; 0.008 µM in assay [4]. The inhibition entry in the assay listed under Sus scrofa is “inactive”. Besides, the inhibition entry in assay [5] is “Active”.
Consider `NS(=O)(=O)c1ccc(Cc2c(-c3ccc(F)c(C#CC4CCOC4)c3)nn(-c3nc(C(=O)O)cs3)c2CC2CC2)cc1F` (configuration not stated), for which the inhibition result in the assay listed under Sus scrofa was “inactive”. Further, the IC50 in assay [1] (a673) stood at 1.27 µM; in assay [2], 0.831 µM; in assay [3] it was 0.089 µM; in assay [4], 0.007 µM; in the assay on A673 it was 0.973 µM. Further, the inhibition entry in assay [5] is “Active”.
Take `NS(=O)(=O)c1ccc(Cc2c(-c3ccc(F)c(C#CCN4CCOCC4)c3)nn(-c3nc(C(=O)O)cs3)c2CC2CC2)cc1F`: the inhibition entry in the assay listed under Sus scrofa is “inactive”. Moreover, the IC50 in assay [1] amounted to 15.3 µM; in assay [2] it was 18.9 µM; in assay [3], 5.05 µM; in assay [4], 0.107 µM; in the assay on A673, 5.83 µM. Moreover, in assay [5], the inhibition entry was “Active”.
In the case of `Cc1ccsc1C#Cc1cccc(-c2nn(-c3nc(C(=O)O)cs3)c(CC3CC3)c2Cc2ccc(S(N)(=O)=O)c(F)c2)c1`, the IC50 stood at 0.452 µM in the assay with MIA PaCa-2; 0.39 µM in assay [1]; 0.417 µM in assay [2]; 0.119 µM in assay [3]; 0.101 µM in assay [4]. For the same molecule, the inhibition entry in the assay filed under Sus scrofa is “inactive”. In addition, in assay [5], the inhibition result is “Active”.
Regarding `NS(=O)(=O)c1ccc(Cc2c(-c3cccc(-c4ccccc4)c3)nn(-c3nc(C(=O)O)cs3)c2CC2CC2)c(F)c1`, the 50% inhibitory concentration (IC50) with MIA PaCa-2 worked out at 5.75 µM; in assay [1] it was 4.46 µM; in assay [2], 6.46 µM; in assay [4], 0.229 µM; in the assay with A673, 11.5 µM. Besides, the inhibition result in the assay listed under Sus scrofa is “inactive”. Also, in assay [5], the inhibition result was “Active”.
